According to ChEMBL document CHEMBL2375290, “Nonclassical antifolates, part 3: synthesis, biological evaluation and molecular modeling study of some new 2-heteroarylthio-quinazolin-4-ones” (Eur J Med Chem, 2013):
Values after ≈ are worked out from the molar mass of the structure shown.

Assays:
T47D = test: Cytotoxicity against human T47D cells at 10 uM after 48 hrs by coulter counter analysis; assay type: functional; details: read-out: GI
Hs-578T = test: Cytotoxicity against human Hs578T cells at 10 uM after 48 hrs by coulter counter analysis; assay type: functional; details: read-out: GI
MCF7 = test: Cytotoxicity against human MCF7 cells at 10 uM after 48 hrs by coulter counter analysis; assay type: functional; details: MCF7, 48 h, read-out: GI
MDA-MB-231 = test: Cytotoxicity against human MDA-MB-231 cells at 10 uM after 48 hrs by coulter counter analysis; assay type: functional; details: MDA-MB-231, 48 h, read-out: GI
PC-3 = test: Cytotoxicity against human PC3 cells at 10 uM after 48 hrs by coulter counter analysis; assay type: functional; details: PC-3, 48 h, read-out: GI
UO-31 = test: Cytotoxicity against human UO31 cells at 10 uM after 48 hrs by coulter counter analysis; assay type: functional; details: UO-31, 48 h, read-out: GI
RXF 393 = test: Cytotoxicity against human RXF393 cells at 10 uM after 48 hrs by coulter counter analysis; assay type: functional; details: RXF 393, 48 h, read-out: GI
SN12C = test: Cytotoxicity against human SN12C cells at 10 uM after 48 hrs by coulter counter analysis; assay type: functional; details: read-out: GI
A498 = test: Cytotoxicity against human A498 cells at 10 uM after 48 hrs by coulter counter analysis; assay type: functional; details: A498, 48 h, read-out: GI
CAKI-1 = test: Cytotoxicity against human Caki1 cells at 10 uM after 48 hrs by coulter counter analysis; assay type: functional; details: CAKI-1, 48 h, read-out: GI
[1] = Cytotoxicity against human NCI-ADR-RES cells at 10 uM after 48 hrs by coulter counter analysis; assay type: functional; details: read-out: GI
OVCAR-4 = test: Cytotoxicity against human OVCAR4 cells at 10 uM after 48 hrs by coulter counter analysis; assay type: functional; details: OVCAR-4, 48 h, read-out: GI
UACC-62 = test: Cytotoxicity against human UACC62 cells at 10 uM after 48 hrs by coulter counter analysis; assay type: functional; details: UACC-62, 48 h, read-out: GI
IGROV-1 = test: Cytotoxicity against human IGROV1 cells at 10 uM after 48 hrs by coulter counter analysis; assay type: functional; details: IGROV-1, 48 h, read-out: GI
SK-MEL-5 = test: Cytotoxicity against human SK-MEL-5 cells at 10 uM after 48 hrs by coulter counter analysis; assay type: functional; details: SK-MEL-5, 48 h, read-out: GI
Malme-3M = test: Cytotoxicity against human MALME-3M cells at 10 uM after 48 hrs by coulter counter analysis; assay type: functional; details: read-out: GI
MDA-MB-435 = test: Cytotoxicity against human MDA-MB-435 cells at 10 uM after 48 hrs by coulter counter analysis; assay type: functional; details: MDA-MB-435, 48 h, read-out: GI
SNB-75 = test: Cytotoxicity against human SNB75 cells at 10 uM after 48 hrs by coulter counter analysis; assay type: functional; details: SNB-75, 48 h, read-out: GI
LOX IMVI = test: Cytotoxicity against human LOXIMVI cells at 10 uM after 48 hrs by coulter counter analysis; assay type: functional; details: read-out: GI
SNB-19 = test: Cytotoxicity against human SNB19 cells at 10 uM after 48 hrs by coulter counter analysis; assay type: functional; details: SNB-19, 48 h, read-out: GI
NCI-H522 = test: Cytotoxicity against human NCI-H522 cells at 10 uM after 48 hrs by coulter counter analysis; assay type: functional; details: NCI-H522, 48 h, read-out: GI
SF-295 = test: Cytotoxicity against human SF295 cells at 10 uM after 48 hrs by coulter counter analysis; assay type: functional; details: SF-295, 48 h, read-out: GI
NCI-H23 = test: Cytotoxicity against human NCI-H23 cells at 10 uM after 48 hrs by coulter counter analysis; assay type: functional; details: NCI-H23, 48 h, read-out: GI
[2] = Cytotoxicity against human EKVX cells at 10 uM after 48 hrs by coulter counter analysis; assay type: functional; details: read-out: GI
NCI-H226 = test: Cytotoxicity against human NCI-H226 cells at 10 uM after 48 hrs by coulter counter analysis; assay type: functional; details: NCI-H226, 48 h, read-out: GI
A549 = test: Cytotoxicity against human A549/ATCC cells at 10 uM after 48 hrs by coulter counter analysis; assay type: functional; details: A549, 48 h, read-out: GI
RPMI-8226 = test: Cytotoxicity against human RPMI8226 cells at 10 uM after 48 hrs by coulter counter analysis; assay type: functional; details: RPMI-8226, 48 h, read-out: GI
SR = test: Cytotoxicity against human SR cells at 10 uM after 48 hrs by coulter counter analysis; assay type: functional; details: read-out: GI
MOLT-4 = test: Cytotoxicity against human MOLT4 cells at 10 uM after 48 hrs by coulter counter analysis; assay type: functional; details: MOLT-4, 48 h, read-out: GI
CCRF-CEM = test: Cytotoxicity against human CCRF-CEM cells at 10 uM after 48 hrs by coulter counter analysis; assay type: functional; details: read-out: GI
HL-60(TB) = test: Cytotoxicity against human HL-60(TB) cells at 10 uM after 48 hrs by coulter counter analysis; assay type: functional; details: HL-60, 48 h, read-out: GI
Escherichia coli [3] = test: Antimicrobial activity against Escherichia coli after 24 hrs by micro-dilution susceptibility method
Bacillus subtilis [4] = test: Antimicrobial activity against Bacillus subtilis after 24 hrs by micro-dilution susceptibility method; assay type: functional
Procedure, shortened: (§1)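 Broth microdilution in Müller-Hinton broth against S. aureus IFO 3060, B. subtilis IFO 3007, E. coli IFO 3301 and P. aeruginosa IFO 3448. These are the same standard strains used in the disc-diffusion primary screen. Compounds were solubilized in DMSO. MIC recorded as the minimal inhibitory concentration.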

Staphylococcus aureus [5] = test: Antimicrobial activity against Staphylococcus aureus after 24 hrs by micro-dilution susceptibility method; assay type: functional; procedure, shortened: as §1
Pseudomonas aeruginosa = test: Antimicrobial activity against Pseudomonas aeruginosa at 200 ug after 24 hrs by agar disc diffusion method; assay type: functional; details: read-out: DIZ
Escherichia coli [6] = test: Antimicrobial activity against Escherichia coli at 200 ug after 24 hrs by agar disc diffusion method; assay type: functional; details: read-out: DIZ
Micrococcus luteus [7] = test: Antimicrobial activity against Micrococcus luteus at 200 ug after 24 hrs by agar disc diffusion method; assay type: functional; details: read-out: DIZ
Bacillus subtilis [8] = test: Antimicrobial activity against Bacillus subtilis at 200 ug after 24 hrs by agar disc diffusion method; assay type: functional; details: read-out: DIZ
Dihydrofolate reductase = molecular target: T1, Dihydrofolate reductase (Bos taurus, UniProt P00376); test: Inhibition of bovine DHFR after 2 mins by spectrophotometry
T1 sequence (P00376 whole entry): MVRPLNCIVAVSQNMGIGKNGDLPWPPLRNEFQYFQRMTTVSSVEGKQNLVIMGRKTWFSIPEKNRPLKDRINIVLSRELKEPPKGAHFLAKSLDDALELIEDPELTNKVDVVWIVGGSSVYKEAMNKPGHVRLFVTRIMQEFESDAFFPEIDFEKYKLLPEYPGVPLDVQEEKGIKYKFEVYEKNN

Staphylococcus aureus [9] = test: Antimicrobial activity against Staphylococcus aureus at 200 ug after 24 hrs by agar disc diffusion method; assay type: functional; details: read-out: DIZ
Micrococcus luteus [10] = test: Antimicrobial activity against Micrococcus luteus after 24 hrs by micro-dilution susceptibility method; assay type: functional
Procedure, shortened: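 MIC by broth microdilution in Müller-Hinton broth against M. luteus IFO 3232, the same strain used in the disc-diffusion primary screen.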

## COc1cc2nc(Sc3ncccc3C(=O)O)n(Cc3ccccc3)c(=O)c2cc1OC
T47D
  inhibition of growth at 10 µM: < 10%
Hs-578T
  inhibition of growth at 10 µM: < 10%
MCF7
  inhibition of growth at 10 µM: 13.5%
MDA-MB-231
  inhibition of growth at 10 µM: < 10%
PC-3
  inhibition of growth at 10 µM: < 10%
UO-31
  inhibition of growth at 10 µM: 14.6%
RXF 393
  inhibition of growth at 10 µM: < 10%
SN12C
  inhibition of growth at 10 µM: < 10%
A498
  inhibition of growth at 10 µM: < 10%
CAKI-1
  inhibition of growth at 10 µM: 15.9%
[1]
  inhibition of growth at 10 µM: < 10%
OVCAR-4
  inhibition of growth at 10 µM: 14.3%
UACC-62
  inhibition of growth at 10 µM: 11.6%
IGROV-1
  inhibition of growth at 10 µM: < 10%
SK-MEL-5
  inhibition of growth at 10 µM: < 10%
Malme-3M
  inhibition of growth at 10 µM: < 10%
MDA-MB-435
  inhibition of growth at 10 µM: < 10%
SNB-75
  inhibition of growth at 10 µM: < 10%
LOX IMVI
  inhibition of growth at 10 µM: < 10%
SNB-19
  inhibition of growth at 10 µM: < 10%
NCI-H522
  inhibition of growth at 10 µM: 17.3%
SF-295
  inhibition of growth at 10 µM: < 10%
NCI-H23
  inhibition of growth at 10 µM: < 10%
[2]
  inhibition of growth at 10 µM: 23.1%
NCI-H226
  inhibition of growth at 10 µM: 14%
A549
  inhibition of growth at 10 µM: < 10%
RPMI-8226
  inhibition of growth at 10 µM: 12.5%
SR
  inhibition of growth at 10 µM: 29.8%
MOLT-4
  inhibition of growth at 10 µM: 13.8%
CCRF-CEM
  inhibition of growth at 10 µM: < 10%
HL-60(TB)
  inhibition of growth at 10 µM: 13.2%
Escherichia coli [3]
  MIC: 4 mg/L (≈ 8.9 µM)
Bacillus subtilis [4]
  MIC: 2 mg/L (≈ 4.45 µM)
Staphylococcus aureus [5]
  MIC: 4 mg/L (≈ 8.9 µM)
Pseudomonas aeruginosa
  zone of inhibition at 200 µg/disc: 12 mm
Escherichia coli [6]
  zone of inhibition at 200 µg/disc: 18 mm
Micrococcus luteus [7]
  zone of inhibition at 200 µg/disc: 15 mm
Bacillus subtilis [8]
  zone of inhibition at 200 µg/disc: 26 mm
Dihydrofolate reductase
  IC50: 5 µM
Staphylococcus aureus [9]
  zone of inhibition at 200 µg/disc: 22 mm

## COc1cc2nc(Sc3cnc(N)s3)n(-c3ccccc3)c(=O)c2cc1OC
T47D
  inhibition of growth at 10 µM: < 10%
Hs-578T
  inhibition of growth at 10 µM: < 10%
MCF7
  inhibition of growth at 10 µM: < 10%
MDA-MB-231
  inhibition of growth at 10 µM: 18.6%
PC-3
  inhibition of growth at 10 µM: 12%
UO-31
  inhibition of growth at 10 µM: 22.2%
RXF 393
  inhibition of growth at 10 µM: < 10%
SN12C
  inhibition of growth at 10 µM: < 10%
A498
  inhibition of growth at 10 µM: < 10%
CAKI-1
  inhibition of growth at 10 µM: 17.8%
[1]
  inhibition of growth at 10 µM: < 10%
OVCAR-4
  inhibition of growth at 10 µM: < 10%
UACC-62
  inhibition of growth at 10 µM: < 10%
IGROV-1
  inhibition of growth at 10 µM: 13%
SK-MEL-5
  inhibition of growth at 10 µM: < 10%
Malme-3M
  inhibition of growth at 10 µM: < 10%
MDA-MB-435
  inhibition of growth at 10 µM: < 10%
SNB-75
  inhibition of growth at 10 µM: < 10%
LOX IMVI
  inhibition of growth at 10 µM: < 10%
SNB-19
  inhibition of growth at 10 µM: < 10%
NCI-H522
  inhibition of growth at 10 µM: < 10%
SF-295
  inhibition of growth at 10 µM: < 10%
NCI-H23
  inhibition of growth at 10 µM: < 10%
[2]
  inhibition of growth at 10 µM: 12.7%
NCI-H226
  inhibition of growth at 10 µM: < 10%
A549
  inhibition of growth at 10 µM: < 10%
RPMI-8226
  inhibition of growth at 10 µM: 12.5%
SR
  inhibition of growth at 10 µM: 14.8%
MOLT-4
  inhibition of growth at 10 µM: < 10%
CCRF-CEM
  inhibition of growth at 10 µM: < 10%
HL-60(TB)
  inhibition of growth at 10 µM: < 10%
Escherichia coli [3]
  MIC: 4 mg/L (≈ 9.7 µM)
Micrococcus luteus [10]
  MIC: 4 mg/L (≈ 9.7 µM)
Bacillus subtilis [4]
  MIC: 4 mg/L (≈ 9.7 µM)
Staphylococcus aureus [5]
  MIC: 8 mg/L (≈ 19.4 µM)
Pseudomonas aeruginosa
  zone of inhibition at 200 µg/disc: 14 mm
Escherichia coli [6]
  zone of inhibition at 200 µg/disc: 18 mm
Micrococcus luteus [7]
  zone of inhibition at 200 µg/disc: 16 mm
Bacillus subtilis [8]
  zone of inhibition at 200 µg/disc: 20 mm
Dihydrofolate reductase
  IC50: 0.5 µM
Staphylococcus aureus [9]
  zone of inhibition at 200 µg/disc: 18 mm
